Type in all cases: functional, organism-based
In one test the test system is Aspergillus niger. Description: Antifungal activity against Aspergillus niger NCTC 275 after 4 days. Particulars: NCTC 275, 96 h. The method, boiled down: (§1)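 Compounds were incorporated into agar medium at final concentrations of 200, 100, 50 and 10 µg/mL. A disc of fungal mycelium was placed at the centre of each Petri dish. Plates were incubated at 37 °C until the control plates reached full growth (4 days). Inhibition diameter was then measured and IC50 derived. Values are means of replicates.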

The next test deals with Fusarium oxysporum. Kind of test: Antifungal activity against Fusarium oxysporum after 4 days. Particulars: 96 h. The method, boiled down: as §1
Test [1] concerns Staphylococcus aureus. Description: Antibacterial activity against methicillin-resistant Staphylococcus aureus NCTC 10442 by paper disc diffusion method.
In the next test the test system is Escherichia coli. Description: Antibacterial activity against Escherichia coli by paper disc diffusion method. Background: In agar diffusion tests the substance spreads into inoculated agar from a disc or well.
Test [2] concerns Staphylococcus aureus. Description: Antibacterial activity against methicillin-resistant Staphylococcus aureus NCTC 10442 assessed as protein content after 3 hrs by bradford method. Conditions: NCTC 10442, 3 h. The essentials: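 MRSA exposed to compounds dissolved in DMSO, with a DMSO-only negative control and gentamycin at the same concentrations in sterile water as positive control. Incubated 3 h at 37 °C; growth read as protein content by the Bradford method and plotted against compound concentration.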

In brackets after ≈: the same amount, converted by molar mass. Activity calls are given as the source filed them. No cut-off for these calls is given here.

As a reminder, the IC50 is the concentration needed to halve the response being measured. In the case of `COc1ccc2oc(-c3cc(C(F)(F)F)cc(C(F)(F)F)c3)cc(=O)c2c1`, the IC50 in the test on Aspergillus niger was found to be 93.4 µg/mL (≈ 241 µM); in the test on Fusarium oxysporum, 177 µg/mL (≈ 457 µM).

On to `COc1ccc2c(=O)cc(-c3ccc(Br)cc3)oc2c1`, for which the IC50 in the test on Aspergillus niger was 28.2 µg/mL (≈ 85.2 µM); in the test with Fusarium oxysporum, 176 µg/mL (≈ 531 µM).

As to `O=c1cc(C2CCCCC2)oc2ccc(Br)cc12`, the outcome in the test with Staphylococcus aureus [1] was Active. Moreover, the result in the test with Escherichia coli was inactive. Further, the IC50 came to 12000 µg/mL (≈ 39100 µM) with Staphylococcus aureus [2], 90.4 µg/mL (≈ 294 µM) with Aspergillus niger and 107 µg/mL (≈ 347 µM) in the test with Fusarium oxysporum.

In the case of `O=c1cc(-c2ccccc2)oc2ccc(Br)cc12` [6-BROMOFLAVONE], the IC50 in the test on Aspergillus niger came out at 77.1 µg/mL (≈ 256 µM); in the test on Fusarium oxysporum, 26900 µg/mL (≈ 89400 µM).

Consider `O=c1cc(-c2cc(C(F)(F)F)cc(C(F)(F)F)c2)oc2ccc(Br)cc12`, for which the values for the IC50 with Aspergillus niger and with Fusarium oxysporum were 60.3 µg/mL (≈ 138 µM) and 65.2 µg/mL (≈ 149 µM), respectively.

Regarding `COc1ccc(-c2cc(=O)c3cc(Br)ccc3o2)cc1`, the IC50 came out at 83.4 µg/mL (≈ 252 µM) in the test on Aspergillus niger and 2250 µg/mL (≈ 6790 µM) with Fusarium oxysporum.

On to `COc1ccc2oc(-c3ccc(Cl)cc3)cc(=O)c2c1`, for which the results for the IC50 in the test with Aspergillus niger and in the test with Fusarium oxysporum were 41.9 µg/mL (≈ 146 µM) and 1430 µg/mL (≈ 4980 µM), respectively.

With `COc1ccc2oc(C3CCCCC3)cc(=O)c2c1`, in the test on Staphylococcus aureus [1], the outcome was Active. Further, in the test with Escherichia coli, the result was inactive. Moreover, the IC50 amounted to 69.6 µg/mL (≈ 269 µM) with Staphylococcus aureus [2], 58.9 µg/mL (≈ 228 µM) in the test with Aspergillus niger and 117 µg/mL (≈ 452 µM) in the test on Fusarium oxysporum.

For `O=c1cc(-c2ccc(Cl)cc2)oc2ccc(Br)cc12`, the IC50 was determined as 157 µg/mL (≈ 469 µM) with Aspergillus niger and 282 µg/mL (≈ 840 µM) in the test with Fusarium oxysporum.

Take `O=c1cc(-c2ccc(F)cc2)oc2ccc(Br)cc12`: the values for the IC50 with Aspergillus niger and in the test with Fusarium oxysporum were 142 µg/mL (≈ 444 µM) and 682 µg/mL (≈ 2140 µM), respectively.

In the case of `COc1ccc2c(=O)cc(-c3cc(Cl)cc(Cl)c3)oc2c1`, the figures for the IC50 in the test with Aspergillus niger and in the test with Fusarium oxysporum were 178 µg/mL (≈ 553 µM) and 10600 µg/mL (≈ 33000 µM), respectively.

(Values after ChEMBL document CHEMBL1141646, “Microwave-assisted synthesis and antimicrobial activities of flavonoid derivatives” (Bioorg Med Chem Lett, 2008).)
